Laboratory results reported in ChEMBL document CHEMBL2029235, “Bio-inspired synthesis and biological evaluation of a colchicine-related compound library” (Bioorg Med Chem Lett, 2012).

Key:
[1] = tested on: HT-29; test: Cytotoxicity against human HT-29 cells after 96 hrs by MTT assay; assay type: functional, cell-based; details: HT-29, 96 h
Summary of the method: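 HT-29 cells in RPMI-1640 with 10% newborn calf serum, 37 °C, 5% CO2. Seeded at 5 × 10^3 cells/well and grown 24 h, then given fresh medium with graded compound concentrations for 96 h. MTT (5 mg/mL stock) added for 1–2 h at 37 °C. Formazan dissolved in DMSO and read at 570 nm; viability taken as absorbance fraction of untreated wells. Run in triplicate, mean ± SD.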

[2] = tested on: HT-29; test: Cytotoxicity against human HT-29 cells

Compound	IC50 [1]	IC50 [2]
COc1cc2c(c(OC)c1OC)-c1c(OS(C)(=O)=O)c(OC)cc3ccnc(c13)CC2	24.4 µM	
COc1cc2c(c(OC)c1OC)[C@H]1CN(S(=O)(=O)c3ccc(C)cc3)[C@@H](CC2)C2=CC(=O)C(=O)C=C21	6.6 µM	
COc1cc2c(cc1O)[C@@H]1CCc3cc(OC)c(OC)c(OC)c3[C@H]2CN1C(C)=O	> 50 µM	
COC1=C[C@@]23CCN(S(C)(=O)=O)[C@@H](CCc4cc(OC)c(OC)c(OC)c42)C3=CC1=O	> 50 µM	
COc1cc2c3c(c1O)-c1c(cc(OC)c(OC)c1OC)CC[C@@H]3N(C(=O)C(F)(F)F)C=C2	0.684 µM	
COc1cc2c(c(OC)c1OC)-c1c(OC(=O)c3ccccc3)c(OC)cc3ccnc(c13)CC2	2.56 µM	
COc1cc2c(c(OC)c1OC)-c1c(OC(C)=O)c(OC)cc3ccnc(c13)CC2	0.189 µM	
COc1cc2c3c(c1O)-c1c(cc(OC)c(OC)c1OC)CC[C@@H]3N(C)CC2=O	22.5 µM	
COc1cc2c3c(c1O)-c1c(cc(OC)c(OC)c1OC)CC[C@@H]3N(S(=O)(=O)C(F)(F)F)CC2	10.4 µM	
COc1cc2c3c(c1O)-c1c(cc(OC)c(OC)c1OC)CC[C@@H]3N(S(C)(=O)=O)C(O)C2=O (some centres undefined)	> 50 µM	
COc1cc2c3c(c1O)-c1c(cc(OC)c(OC)c1OC)CC[C@@H]3N(S(C)(=O)=O)CC2	7.95 µM	
COc1cc2c(c(OC)c1OC)-c1c(OS(=O)(=O)C(F)(F)F)c(OC)cc3ccnc(c13)CC2	24.6 µM	
COC1=CC2(C=C(OC)C1=O)CC[C@H]1c3c(cc(OC)c(O)c32)CCN1C	> 50 µM	
COc1cc2c3c(c1O)-c1c(cc(OC)c(OC)c1OC)CC[C@@H]3N(C(C)=O)CC2	13.3 µM	
COC(=O)Oc1c(OC)cc2ccnc3c2c1-c1c(cc(OC)c(OC)c1OC)CC3	0.182 µM	
COc1cc2c(cc1O)[C@H](CCc1cc(OC)c(OC)c(OC)c1)N(C(=O)C(F)(F)F)CC2	> 50 µM	
COc1cc2c(c(OC)c1OC)-c1c(OC(C)=O)c(OC)cc3c1[C@H](CC2)N(C(=O)C(F)(F)F)C=C3	1.25 µM	
COc1cc2c(c(OC)c1OC)-c1c(OC(C)=O)c(OC)cc3c1[C@H](CC2)N(C)CC3=O	27.2 µM	
COc1cc2c(cc1OC(C)=O)[C@H]1CCc3cc(OC)c(OC)c(OC)c3[C@@H](C2)N1Cc1ccccc1	21.7 µM	
COc1cc2c(cc1O)[C@@H]1CCc3cc(OC)c(OC)c(OC)c3[C@H]2CN1S(C)(=O)=O	11.6 µM	
COC1=CC2=C3c4c(c(OC)cc5ccnc(c45)CC2)O[C@]3(OC)C1=O	23.9 µM	
COc1cc2c(cc1O)[C@H]1CCc3cc(OC)c(OC)c(OC)c3[C@@H](C2)N1Cc1ccccc1	9.1 µM	

Compound	IC50 [1]	IC50 [2]
COc1cc2c(cc1OC(C)=O)[C@@H]1CCc3cc(OC)c(OC)c(OC)c3[C@H]2CN1C(=O)C(F)(F)F	40.8 µM	
COc1cc2c(c(OC)c1OC)-c1ccc(OC)c(=O)cc1[C@@H](NC(C)=O)CC2 [COLCHICINE]		8 nM
COc1cc2c3c(c1O)-c1c(cc(OC)c(OC)c1OC)CC[C@@H]3N(C(=O)C(F)(F)F)CC2	6.45 µM	
COC1=CC2(C=C(OC)C1=O)CC[C@H]1c3c(cc(OC)c(O)c32)CCN1S(=O)(=O)C(F)(F)F	46.5 µM	
COc1cc2c(c(OC)c1OC)-c1c(OC(=O)OCC(Cl)(Cl)Cl)c(OC)cc3ccnc(c13)CC2	0.229 µM	
COc1cc2c(c(OC)c1OC)-c1c(OC(=O)C3CCCCC3)c(OC)cc3ccnc(c13)CC2	0.99 µM	
COc1cc2ccnc3c2c(c1O)-c1c(cc(OC)c(OC)c1OC)CC3	0.179 µM	
COc1cc2c(c(OC)c1OC)-c1c(OC(=O)Oc3ccccc3)c(OC)cc3c1[C@H](CC2)N(C)CC3=O	30.8 µM	
COc1cc2c(c(OC)c1OC)-c1c(OS(=O)(=O)C(F)(F)F)c(OC)cc3c1C(=CC2)N(S(=O)(=O)C(F)(F)F)C=C3	10.1 µM	
COC1=C[C@@]23CCN(S(=O)(=O)c4ccc(C)cc4)[C@@H](CCc4cc(OC)c(OC)c(OC)c42)C3=CC1=O	42.7 µM	
COC1=C[C@@]23CCN(C(C)=O)[C@@H](CCc4cc(OC)c(OC)c(OC)c42)C3=CC1=O	37.8 µM	
COc1cc2c(cc1OC(C)=O)[C@H]1CCc3cc(OC)c(OC)c(OC)c3[C@@H](C2)N1C	43.5 µM	
COC1=C[C@@]23CCN(C(=O)C(F)(F)F)[C@@H](CCc4cc(OC)c(OC)c(OC)c42)C3=CC1=O	> 50 µM	
COc1cc2c(c(OC)c1OC)-c1c(OC(=O)Oc3ccccc3)c(OC)cc3ccnc(c13)CC2	0.132 µM	
COc1cc2c3c(c1O)-c1c(cc(OC)c(OC)c1OC)CC[C@@H]3N(S(=O)(=O)C(F)(F)F)CC2=O	1.16 µM	
COC1=C[C@@]23CCN(S(=O)(=O)C(F)(F)F)[C@@H](CCc4cc(OC)c(OC)c(OC)c42)C3=CC1=O	15.7 µM	
COc1cc2c(cc1O)[C@@H]1CCc3cc(OC)c(OC)c(OC)c3[C@H]2CN1C(=O)C(F)(F)F	27.8 µM	
COc1cc2c(cc1OC)[C@H]1CCc3cc(OC)c(OC)c(OC)c3[C@@H](C2)N1C	> 50 µM	
COc1cc2c(cc1O)[C@@H]1CCc3cc(OC)c(OC)c(OC)c3[C@H]2CN1S(=O)(=O)c1ccc(C)cc1	10.8 µM	
COC1=CC2(C=C(OC)C1=O)CC[C@H]1c3c(cc(OC)c(O)c32)CCN1C(C)=O	45.9 µM	
COc1cc2c(c(OC)c1OC)-c1c(OC(=S)n3ccnc3)c(OC)cc3ccnc(c13)CC2	0.293 µM	
COc1cc2c(cc1O)[C@H]1CCc3cc(OC)c(OC)c(OC)c3[C@@H](C2)N1C	> 50 µM	
